# HUVEC inhibit – inhibitors of HUVEC proliferation, primary screen, cell-based, 384-well; actives 1.1% (n = 86,000); CellTiter-Glo luminescence, 72 h; stronger effect = lower value; viability, % at 10 µM (by protocol);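 active = viability at or below 30%; inactive = viability above 30%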;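 also: 100% = median luminescence of DMSO-only cell control wells on each plate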
# Lung fibro prol – antiproliferative effect on LL 47 fibroblasts – human, LL 47 cells, CellTiter-Glo luminescence, primary screen; LL 47 human lung fibroblast viability, ATP luminescence; stronger effect = lower value; viability, % at 10 µM; actives 1.1% (n = 85,000); AID 719, 2007;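 active = viability at or below 50% in the single dose screen; inactive = viability above 50%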;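 also: compound exposure lasted 72 h before the ATP readout; 100% = median luminescence of untreated cell-only wells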
#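 Assay system: human lung fibroblast line LL 47, low passage. Input: 1,150 fibroblasts seeded per well. Times: overnight cell rest, 72 h compound treatment at 37 °C. Evaluation: % viability of median cell-only signal. Technique: luminescent ATP detection, CellTiter-Glo. Control set: cell-only wells, no compound.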
# bCat KO growth – primary screen for growth suppressors in beta-catenin knockout HCT116 cells (colon tumor, human) | HCT116 beta-catenin knockout viability, CellTiter-Glo, 60 h; stronger effect = lower value | viability, % at 10 µM | actives 1.5% (n = 140,000) | AID 818, 2007;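 active = viability at or under a set limit, the compound median less 4 SD, cut at about 6% in these data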;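 also: 0% = Hyamine 1622 control at 20 µM and 100% = untreated cell control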
# HCT116 PTEN-null – growth suppression of PTEN-null HCT116, primary screen, cell-based, CellTiter-Glo; HCT116 PTEN-null viability, 60 h; stronger effect = lower value; viability, % at 10 µM; actives 1.2% (n = 140,000); AID 827, 2007;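 active = viability at or below a set limit, 4 SD under the median of all tested compounds, cut at about 3.7% in these data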;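 also: PTEN knockout HCT116 line with beta catenin targeted HCT116 as companion control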
# H69AR growth 86K – proliferation blockers of H69AR lung cancer cells, primary screen, cell-based, human, 86K library | H69AR lung tumor viability, ATP luminescence, 72 h; stronger effect = lower value | viability, % at 10 µM | actives 6% (n = 85,000);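 active = viability at or below 40%; inactive = viability above 40%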;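 also: multidrug resistant small cell line overexpressing MRP-1 efflux transporter; 100% = mean luminescence of untreated control wells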
# * marks the source's active call; other numbers are inactive results; . = not tested or not shown. This excerpt belongs to a sample that is enriched for hits.
SMILES,HUVEC inhibit,Lung fibro prol,bCat KO growth,HCT116 PTEN-null,H69AR growth 86K
COc1ccc(N2CCN(Cc3cc(=O)oc4cc(C)c(Cl)cc34)CC2)cc1,91,80,90,94,24*
CCN1/C(=C(\O)c2ccccc2)C(=O)c2ccccc2S1(=O)=O,62,89,52,62,33*
COc1cccc(/C=N/n2c(N)nc3ccccc32)c1OC,75,89,99,90,74
COc1ccc(-c2csc(NC(=O)c3ccc(S(=O)(=O)N4CCc5ccccc5C4)cc3)n2)cc1,.,.,63,57,.
Cc1ccc(-n2nnnc2C(Cl)c2nnnn2-c2ccc(C)cc2)cc1,.,.,1.6*,1.1*,.
O=C(Nc1cccc(-c2nc3ccccc3[nH]2)c1)c1cccc(NC(=O)c2ccco2)c1,1.9*,13*,10,55,1.2*
CN1CCN(C2=C(Cl)C(=O)N(Cc3ccccc3)C2=O)CC1,89,91,76,76,39*
O=C(CC(Sc1ccccc1)c1cccs1)c1ccco1 (stereo not given),88,.,52,62,1.9*
O=S(=O)(NC(=NC1CCCC1)C(F)(F)F)c1ccccc1,107,.,99,106,94
Cc1onc(-c2c(Cl)cccc2Cl)c1C(=O)Nc1ccc2c(c1)OCO2,84,91,78,.,73
CCN1C(=O)/C(=C2\SC(=S)N(CCCOC)C2=O)c2ccccc21,68,98,68,78,31*
O=C/C(=C\Nc1ccc(Cl)cn1)c1nc2cc(Cl)ccc2o1,35,89,68,56,38*
COc1ccc(Nc2cnn(-c3nc4ccccc4s3)c(=O)c2Cl)cc1,.,.,5.1*,7,.
CCOCC(=O)Nc1cccc(C(=O)OCC)c1,97,105,97,95,21*
CC1=C(C(=O)Nc2cc(-c3cccc(F)c3)[nH]n2)C2(CCCCC2)OC1=O,77,76,58,74,32*
CN(C)c1ccc(CNc2ccc3c(c2)ncn3C)cc1,91,95,83,91,5.2*
CCOc1cc(/C=C2/C(=O)ON=C2C)ccc1OCc1ccccc1F,33,43*,80,80,23*
CCCN(CC(=O)Nc1ccc(Cl)cc1Cl)C(=O)/C=C/c1ccco1,.,.,96,98,.
CC1CCC(C(=O)c2c(O)c3ccccc3oc2=O)CC1 (stereo not given),13*,85,55,71,57
COc1cc2c(cc1NC(=O)c1cc(-c3ccccn3)nc3ccccc13)oc1ccccc12,.,.,6.1*,5,.
Cc1nc(Sc2nnnn2C)c2c3c(sc2n1)CCC3,45,33*,24,20,23*
Cc1cc(OCC(=O)NCCCN(C)C)cc(C)c1Br,96,102,68,65,80
Fc1ccc(-c2nc3n(n2)Cc2ccccc2-3)cc1,73,73,51,53,37*
Clc1ccc2nc(N3CCNCC3)nc(-c3ccccc3)c2c1,4.3*,2.4*,1.2*,1.3*,0.8*
O=S(=O)(Nc1cccc2nsnc12)c1ccccc1,83,101,91,100,97
SMILES,HUVEC inhibit,Lung fibro prol,bCat KO growth,HCT116 PTEN-null,H69AR growth 86K
N#C[C@H]1[C@H](c2ccccc2)[C@](C#N)(C(=O)c2ccccc2)[C@@H]2C=Cc3ccccc3N21,.,.,5.3*,3.3*,.
CCOc1ccccc1Nc1nc(-c2sc(NC(=O)c3ccc([N+](=O)[O-])cc3)nc2C)cs1,.,.,0.8*,1.5*,.
Fc1cccc(Cl)c1Cn1nnc(-c2ccc3c(c2)OCO3)n1,95,98,74,84,85
Cc1c(Cl)cccc1N/C(SCC(=O)N1CCCCCC1)=C(/C#N)c1nc2ccccc2s1,.,.,1.7*,1.6*,.
CCOc1ccccc1NC(=O)CN(c1cc(C)cc(C)c1)S(=O)(=O)c1c(C)noc1C,91,93,95,86,73
CN(C)S(=O)(=O)c1ccc(C(=O)Nc2nnc(-c3ccc4c(c3)CCCC4)o2)cc1,40,71,15,15,28*
CCN1CCN(S(=O)(=O)c2cc(OC)c(Cl)cc2OC)CC1,96,101,100,94,84
COC(=O)c1ccc2nc(C)c(C)nc2c1,.,.,98,95,.
O=C(COC(=O)C1CCN(/C=C/C(=O)C(F)(F)F)CC1)Nc1ccccc1,.,.,100,91,.
COC(=O)c1c(NC(=O)CSc2nc3ccccc3c(=O)n2Cc2ccco2)sc(C)c1C,.,.,41,61,.
CN1C(=O)/C(=C/c2cn(CC(=O)N3CCCCC3)c3ccccc23)c2ccccc21,57,95,58,40,44
c1ccc(-c2cc(-c3nn4c(-c5ccco5)nnc4s3)c3ccccc3n2)cc1,64,51,94,96,27*
CCOc1cc(/C=C2/C(=O)ON=C2C)ccc1OCc1ccc(F)cc1,.,.,89,71,.
Cc1cc(C)c(-n2nnnc2SC(C)C)c(C)c1,.,.,94,99,.
COc1ccc(-c2nc(Cn3c(SCc4ccc(C)cc4)nc4ccncc43)c(C)o2)cc1OC,73,93,71,75,19*
CC(C)(C)NC(=O)COc1ccc(CNCc2cccs2)cc1,.,.,88,91,.
CCCCCCn1c(N2CCC(C(N)=O)CC2)nc2c1c(=O)n(C)c(=O)n2C,83,92,106,94,55
Cc1ccc([N+](=O)[O-])cc1N=C(c1cccc(Br)c1)N1CCOCC1,.,.,79,80,.
Cc1ccc(NC(=O)CSC(N)=O)cc1Cl,59,98,74,62,18*
Cc1nn(C(=O)c2ccco2)c(C)c1CN1C(=O)c2ccccc2C1=O,100,97,106,100,111
Cc1ccc(/C=N/Nc2ccnc3cc(Cl)ccc23)c(C)c1,.,.,1.3*,1.6*,.
CC(=O)c1cnc(N(C)C)s1,98,101,92,91,94
O=C(Nc1nnc(-c2cccs2)o1)c1cccc(C(F)(F)F)c1,39,69,13,8,23*
N#C/C(=C/c1ccc(N2CCOCC2)o1)c1nc2ccccc2[nH]1,51,76,84,81,23*
Nc1c2c(nc3ccc(Br)cc13)N(c1ccccc1)CC2,78,94,76,63,32*
CCCCCCC(c1c(C)n(C)n(-c2ccccc2)c1=O)c1c(C)n(C)n(-c2ccccc2)c1=O,85,104,63,64,69
COc1cc(CNC2CCCC2)cc(Cl)c1OCc1ccccc1Cl,.,.,1.2*,1.6*,.
C=C1C(=O)C=C2CN(C(=O)c3ccccc3)[C@@](Cc3ccc(F)cc3)(C(=O)OC)[C@@H]12,.,.,0.9*,1.0*,.
CC(=O)c1c(C)[nH]c(C(=O)N2CCN(c3cc(Cl)ccc3C)CC2)c1C,51,55,20,18,17*
O=C(c1cc2c(cc1Br)OCCCO2)N1CCCCC1,.,.,96,90,.
